For orientation: IC50 means the point on the concentration scale where inhibition reaches its midpoint. The term inhibition denotes the drop in the measured response relative to a control, in per cent.

Test [1] concerns Triticum aestivum. The test can be described thus: Growth inhibition of Triticum aestivum L. cv. Duro at 1 mM after 24 hrs by coleoptile assay. It counts as functional, organism-based. Put shortly:
(§1)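 Etiolated wheat coleoptile sections (apical 2 mm discarded, next 4 mm used; cut under green safelight), tested at 10^-3 to 10^-6 M from DMSO stock (max 0.1% DMSO final) in phosphate–citrate buffer pH 5.6 with 2% sucrose. Five sections per tube, three tubes per dilution, duplicated. Tubes rotated at 0.25 rpm, 24 h, 22 °C, dark. Lengths from digitized images. Reported as % difference from parallel control; Welch's test.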

Test [2] relates to Solanum lycopersicum. The test can be described thus: Phytotoxicity against Lycopersicon esculentum Will assessed as inhibition of shoot development at 0.5 mM relative to control. The format is functional. Put shortly: (§2)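 Seeds on filter paper in Petri dishes with 10^-2 M MES buffer, pH 6.0. Test concentrations 5×10^-4, 10^-4, 5×10^-5 and 10^-5 M, made by diluting DMSO solutions at 5 μL/mL buffer. Dishes sealed and kept at 25 °C in the dark: lettuce and tomato 5 days, onion 7 days. Plants frozen at -10 °C for 24 h before measurement. Root and shoot length recorded automatically and compared with buffer/DMSO control.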

Test [3] concerns Lactuca sativa. The test can be described thus: Phytotoxicity against Lactuca sativa L. assessed as inhibition of shoot growth at 0.5 mM to 50 uM relative to control. The format is functional, organism-based. In outline:
as §2

Test [4] deals with Lactuca sativa. The test can be described thus: Phytotoxicity against Lactuca sativa L. assessed as inhibition of root growth at 0.5 mM to 50 uM relative to control. It counts as functional, organism-based. Put shortly:
as §2

The test system of test [5] is Allium cepa. The test can be described thus: Phytotoxicity against Allium cepa assessed as inhibition of root growth at 0.5 mM relative to control. It counts as functional. In outline:
as §2

The test system of test [6] is Triticum aestivum. The test can be described thus: Growth stimulation of Triticum aestivum L. cv. Duro at <1 mM after 24 hrs by coleoptile assay. The format is functional, organism-based. In outline:
as §1

For test [7], the system named is Triticum aestivum. The test can be described thus: Growth inhibition of Triticum aestivum L. cv. Duro after 24 hrs by coleoptile assay. The format is functional, organism-based. Put shortly:
as §1

The test system of test [8] is Triticum aestivum. The test can be described thus: Growth inhibition of Triticum aestivum L. cv. Duro at 1 uM after 24 hrs by coleoptile assay. The format is functional. In outline: as §1
Test [9] has as its system Solanum lycopersicum. The test can be described thus: Phytotoxicity against Lycopersicon esculentum Will assessed as inhibition of root growth at 0.5 mM to 50 uM relative to control. The format is functional. In outline:
as §2

Test [10] deals with Allium cepa. The test can be described thus: Phytotoxicity against Allium cepa assessed as inhibition of shoot growth at 0.5 mM relative to control. The format is functional. In outline:
as §2

Active and inactive are the calls of the source. The calls are words filed in the database; no cut-off is given here.

In the test with Triticum aestivum [1], `C=C1C(=O)O[C@@H]2[C@H]3C(C)=CC[C@H]3[C@](C)(O)C[C@@H](OC(=O)/C(C)=C\C)[C@@H]12` displayed a half-maximal inhibitory concentration (IC50) of 150 µM and an inhibition at 1000 µM of 98%.

In the case of `C=C1C(=O)O[C@H]2/C=C(/CO)C(=O)/C=C/[C@@](C)(O)C[C@@H](OC(=O)/C(C)=C\C)[C@@H]12`, the inhibition at 500 µM was 20% in the test with Solanum lycopersicum [2] and 54% in the test on Allium cepa [5]. Further, the outcome in the test with Lactuca sativa [3] and in the test with Lactuca sativa [4] was Active.

In the case of `C=C1C(=O)O[C@H]2[C@H]1[C@H](OC(=O)/C(C)=C\C)C[C@@]1(C)[C@H](O)C[C@H](O)C(=C)[C@@H]21`, the outcome in the test with Triticum aestivum [6] was Active.

In the test with Triticum aestivum [7] (Triticum aestivum, 24 h), `C=C1C(=O)O[C@@H]2[C@H]3C(CO)=CC[C@H]3C(=C)CC[C@@H]12` [ANNUOLIDE A] displayed an IC50 of 370 µM. The molecule further registered an inhibition at 1 µM in the test with Triticum aestivum [8] of 35%. The molecule further yielded an inhibition at 1000 µM in the test with Triticum aestivum [1] of 90%.

On to `C=C1C(=O)O[C@@H]2[C@H]3C(C)=C[C@H](O)[C@H]3[C@](C)(O)C[C@@H](OC(=O)/C(C)=C\C)[C@@H]12` [ANNUOLIDE H], for which the “inhibition (INH)” value in the test with Triticum aestivum [7] is given as 82%.

`C=C1C(=O)O[C@H]2[C@H]1[C@H](OC(=O)/C(C)=C\C)C[C@]1(C)C=CC(=O)C(=C)[C@H]2O1` [HELIVYPOLIDE F]: the inhibition at 500 µM in the test on Solanum lycopersicum [2] was 20%; in the test with Allium cepa [10], 20%; with Allium cepa [5], 54%. Moreover, the result in the test with Lactuca sativa [3], in the test with Lactuca sativa [4] and with Triticum aestivum [1] was Active. Also, the “inhibition (INH)” value with Solanum lycopersicum [9] is on record as 32%.

For `C=C1C(=O)O[C@@H]2/C=C(/CO)[C@@]3(O)CC[C@@](C)(C[C@@H](OC(=O)/C(C)=C\C)[C@@H]12)O3` [NIVEUSIN B], the inhibition at 500 µM in the test on Solanum lycopersicum [2] stood at 20%. In the test with Triticum aestivum [1], this molecule came in with an inhibition at 1000 µM of 92%.

Source of the values: ChEMBL document CHEMBL1157946, “Sesquiterpene lactones as allelochemicals” (J Nat Prod, 2006).
